Results as given in ChEMBL document CHEMBL2417506, “Synthesis and antiprotozoal activity of original porphyrin precursors and derivatives” (Eur J Med Chem, 2013).
The source made the active and inactive calls. The calls are words filed in the database; no cut-off is given here.

Key:
Plasmodium berghei [1] = assay: Antimalarial activity against chloroquine-sensitive Plasmodium berghei NK-173 infected in Swiss albino mouse assessed as reduction parasitemia at 76.9 mg/kg, […] by Giemsa staining relative to control; assay type: functional; set-up: scale not given: the % may be the effect or the level left; conditions: route intraperitoneal
Plasmodium berghei [2] = assay: Antimalarial activity against chloroquine-sensitive Plasmodium berghei NK-173 infected in Swiss albino mouse assessed as host survival at 76.9 mg/kg, ip qd for 3 days measured on day 30; assay type: functional; conditions: NK-173, ip, route intraperitoneal
Procedure, shortened: (§1)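 Female Swiss albino mice (18–20 g) were infected i.v. on day 0 with 10^6 parasitized RBC in 0.2 ml PBS from a donor mouse, in groups of 10. Dosing was i.p. over days 0–3 and stopped if toxicity appeared. Chloroquine control was 100 µmoles/kg. Giemsa tail smears and RBC counts were taken on days 4, 7, 8, 9, 10 and 14. Mice were followed for deaths.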

Mus musculus [3] = assay: Toxicity in chloroquine-sensitive Plasmodium berghei NK-173 infected Swiss albino mouse assessed as mortality at 38.5 mg/kg, ip qd for 3 days measured up to 4 days; assay type: organism-based; set-up: dose 38.5 mg/kg, route intraperitoneal; conditions: in vivo; procedure, shortened: as §1
Mus musculus [4] = assay: Toxicity in chloroquine-sensitive Plasmodium berghei NK-173 infected Swiss albino mouse assessed as mortality at 38.5 mg/kg, ip administered 4 times per day for 3 days measured up to 4 days; assay type: organism-based; set-up: dose 38.5 mg/kg, route intraperitoneal; conditions: in vivo; procedure, shortened: as §1
Leishmania donovani [5] = assay: Antileishmanial activity against amastigotes forms of Leishmania donovani MHOM/ET/67/HU3 infected in Swiss mouse peritoneal macrophages at 20 uM after 5 days; assay type: functional, organism-based
Procedure, shortened: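 Peritoneal macrophages from female Swiss mice (18–20 g) infected after 24 h with stationary-phase L. donovani promastigotes at 10 parasites per macrophage. Free promastigotes removed at 18 h, then amastigotes treated. Medium with drug renewed at 48 h, stopped at day 5. Percentage of infected macrophages scored microscopically after Giemsa staining. Run in triplicate.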

Plasmodium berghei [6] = assay: Antimalarial activity against chloroquine-sensitive Plasmodium berghei NK-173 infected in Swiss albino mouse assessed as reduction parasitemia at 38.5 mg/kg, ip qd […] by Giemsa staining relative to control; assay type: functional; set-up: scale not given: the % may be the effect or the level left; conditions: route intraperitoneal
Procedure, shortened: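 Four-day Peters test in female Swiss albino mice (18–20 g), groups of 10. Infected i.v. on day 0 with 10^6 parasitized RBC in 0.2 ml PBS, then dosed i.p. on days 0–3, stopped if toxicity appeared. Parasitemia read from Giemsa-stained tail-blood smears and reported as % reduction at day 4.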

Plasmodium berghei [7] = assay: Antimalarial activity against chloroquine-sensitive Plasmodium berghei NK-173 infected in Swiss albino mouse assessed as quantal survival at 38.5 mg/kg, ip administered 4 times per day for 3 days measured on day 14; assay type: functional, organism-based; set-up: dose 38.5 mg/kg; procedure, shortened: as §1
[8] = Cytotoxicity against Swiss mouse peritoneal macrophages at 20 uM after 5 days by MTT assay; assay type: cell-based, Peritoneal macrophage cell
Procedure, shortened: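 Thioglycolate-elicited peritoneal macrophages from female Swiss mice, 5 × 10^4/well in RPMI 1640 with 10% FCS, 25 mM Hepes and 2 mM L-glutamine. Washed at 4 h to remove fibroblasts. Drug-containing medium added at 48 h, stopped at day 5. Viability read by MTT.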

Plasmodium berghei [9] = assay: Antimalarial activity against chloroquine-sensitive Plasmodium berghei NK-173 infected in Swiss albino mouse assessed as quantal survival at 38.5 mg/kg, ip qd for 3 days measured on day 10; assay type: functional, organism-based; set-up: dose 38.5 mg/kg; procedure, shortened: as §1
Mus musculus [10] = assay: Toxicity in chloroquine-sensitive Plasmodium berghei NK-173 infected Swiss albino mouse assessed as death day at 100 mg/kg, ip bid for 3 days measured up to 4 days; assay type: organism-based; set-up: dose 100 mg/kg, route intraperitoneal; conditions: in vivo; procedure, shortened: as §1
Plasmodium berghei [11] = assay: Antimalarial activity against chloroquine-sensitive Plasmodium berghei NK-173 infected in Swiss albino mouse assessed as quantal survival at 76.9 mg/kg, ip qd for 3 days measured on day 10; assay type: functional, organism-based; set-up: dose 76.9 mg/kg; procedure, shortened: as §1
Plasmodium falciparum = assay: Antimalarial activity against Plasmodium falciparum 3D7 infected in human O positive erythrocytes assessed as reduction of parasite growth after 24 to 44 hrs by Giemsa staining; assay type: functional, organism-based
Procedure, shortened: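 Sorbitol-synchronized ring-stage 3D7 parasites in O+ erythrocytes (5% v/v suspension, 0.5% parasitemia) exposed to compounds from DMSO stock for 44 h at 37 °C. Growth measured by pLDH ELISA after freeze-thaw hemolysis and by Giemsa thin smears at 24 and 44 h, counting at least 5000 erythrocytes. Expressed as % reduction against medium-only control.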

Plasmodium berghei [12] = assay: Antimalarial activity against chloroquine-sensitive Plasmodium berghei NK-173 infected in Swiss albino mouse assessed as host survival at 38.5 mg/kg, ip administered 4 times per day for 3 days measured on day 30; assay type: functional; conditions: NK-173, ip, route intraperitoneal; procedure, shortened: as §1
Plasmodium berghei [13] = assay: Antimalarial activity against chloroquine-sensitive Plasmodium berghei NK-173 infected in Swiss albino mouse assessed as quantal survival at 76.9 mg/kg, ip qd for 3 days measured on day 14; assay type: functional, organism-based; set-up: dose 76.9 mg/kg; procedure, shortened: as §1
Plasmodium berghei [14] = assay: Antimalarial activity against chloroquine-sensitive Plasmodium berghei NK-173 infected in Swiss albino mouse assessed as quantal survival at 38.5 mg/kg, ip qd for 3 days measured on day 7; assay type: functional, organism-based; set-up: dose 38.5 mg/kg; procedure, shortened: as §1
[15] = test system: Trypanosoma brucei brucei; assay: Trypanocidal activity against Trypanosoma brucei brucei by drug incubation infectivity test; assay type: functional; conditions: read-out: MEC
Plasmodium berghei [16] = assay: Antimalarial activity against chloroquine-sensitive Plasmodium berghei NK-173 infected in Swiss albino mouse assessed as quantal survival at 76.9 mg/kg, ip qd for 3 days measured on day 7; assay type: functional, organism-based; set-up: dose 76.9 mg/kg; procedure, shortened: as §1
Plasmodium berghei [17] = assay: Antimalarial activity against chloroquine-sensitive Plasmodium berghei NK-173 infected in Swiss albino mouse assessed as quantal survival at 38.5 mg/kg, ip qd for 3 days measured on day 14; assay type: functional, organism-based; set-up: dose 38.5 mg/kg; procedure, shortened: as §1
Plasmodium berghei [18] = assay: Antimalarial activity against chloroquine-sensitive Plasmodium berghei NK-173 infected in Swiss albino mouse assessed as host survival at 100 mg/kg, ip bid for 3 days measured on day 30; assay type: functional; conditions: NK-173, ip, route intraperitoneal; procedure, shortened: as §1
Mus musculus [19] = assay: Toxicity in chloroquine-sensitive Plasmodium berghei NK-173 infected Swiss albino mouse assessed as mortality at 76.9 mg/kg, ip qd for 3 days measured up to 4 days; assay type: organism-based; set-up: dose 76.9 mg/kg, route intraperitoneal; conditions: in vivo; procedure, shortened: as §1
Plasmodium berghei [20] = assay: Antimalarial activity against chloroquine-sensitive Plasmodium berghei NK-173 infected in Swiss albino mouse assessed as quantal survival at 100 mg/kg, ip bid for 3 days measured on day 14; assay type: functional, organism-based; set-up: dose 100 mg/kg; procedure, shortened: as §1
Plasmodium berghei [21] = assay: Antimalarial activity against chloroquine-sensitive Plasmodium berghei NK-173 infected in Swiss albino mouse assessed as host survival at 38.5 mg/kg, ip qd for 3 days measured on day 30; assay type: functional; conditions: NK-173, ip, route intraperitoneal; procedure, shortened: as §1
Leishmania donovani [22] = assay: Antileishmanial activity against promastigote forms of Leishmania donovani MHOM/ET/67/HU3 after 3 days by MTT assay; assay type: functional, organism-based; conditions: MHOM/ET/67/HU3, 72 h
Procedure, shortened: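 Log-phase promastigotes at 10^6 cells/mL in supplemented M-199. Serial dilutions gave final concentrations of 100 µM to 50 nM, in triplicate. Incubated 3 days at 27 °C, dark, 5% CO2. Viability read by MTT reduction, with Triton X100/HCl lysis and absorbance at 570 nm. IC50 ± SD.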

Plasmodium berghei [23] = assay: Antimalarial activity against chloroquine-sensitive Plasmodium berghei NK-173 infected in Swiss albino mouse assessed as quantal survival at 38.5 mg/kg, ip administered 4 times per day for 3 days measured on day 8; assay type: functional, organism-based; set-up: dose 38.5 mg/kg; procedure, shortened: as §1
Plasmodium berghei [24] = assay: Antimalarial activity against chloroquine-sensitive Plasmodium berghei NK-173 infected in Swiss albino mouse assessed as quantal survival at 38.5 mg/kg, ip administered 4 times per day for 3 days measured on day 7; assay type: functional, organism-based; set-up: dose 38.5 mg/kg; procedure, shortened: as §1
Plasmodium berghei [25] = assay: Antimalarial activity against chloroquine-sensitive Plasmodium berghei NK-173 infected in Swiss albino mouse assessed as quantal survival at 38.5 mg/kg, ip qd for 3 days measured on day 9; assay type: functional, organism-based; set-up: dose 38.5 mg/kg; procedure, shortened: as §1

Which results are given for COc1cc(-c2c3nc(c(N4C(=O)CC[C@H]4C(=O)O)c4ccc([nH]4)c(-c4cc(OC)c(OC)c(OC)c4)c4nc(cc5ccc2[nH]5)C=C4)C=C3)cc(OC)c1OC?
Activity (Plasmodium berghei [1]): 40%; survival at 76.9 mg/kg (Plasmodium berghei [2]): 0%; Activity (Mus musculus [3]): Non-toxic; Activity (Mus musculus [4]): Non-toxic; Activity (Leishmania donovani [5]): inactive; Activity (Plasmodium berghei [6]): 0%; Survival (Plasmodium berghei [7]): inactive; CC50 at 120 h [8]: > 100 µM; Survival (Plasmodium berghei [9]): inactive; Time (Mus musculus [10]): 2 days; Survival (Plasmodium berghei [11]): inactive; IC50 (Plasmodium falciparum): 0.02 µM; survival at 38.5 mg/kg (Plasmodium berghei [12]): 0%; Survival (Plasmodium berghei [13]): inactive; Survival (Plasmodium berghei [14]): Active; minimal effective concentration [15]: 25 µM; Survival (Plasmodium berghei [16]): Active; Survival (Plasmodium berghei [17]): inactive; survival at 100 mg/kg (Plasmodium berghei [18]): 0%; Activity (Mus musculus [19]): Non-toxic; Survival (Plasmodium berghei [20]): inactive; survival at 38.5 mg/kg (Plasmodium berghei [21]): 0%; IC50 (Leishmania donovani [22]): 57.2 µM; Survival (Plasmodium berghei [23]): Active; Survival (Plasmodium berghei [24]): Active; Survival (Plasmodium berghei [25]): inactive
